Experimental data published in ChEMBL document CHEMBL5390224, “Design, synthesis, and biological evaluation of a novel series of 1,2,4-oxadiazole inhibitors of SLACK potassium channels: Identification of in vitro tool VU0935685” (Bioorg Med Chem, 2023).
Active and inactive are the calls of the source. The calls are words filed in the database; no cut-off is given here.

Experiments:
Assay type in all cases: cell-based
[1] = (§1) Inhibition of wild-type human SLACK expressed in HEK293 cells by thallium flux assay
Summary of the method: (§2)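 Stable monoclonal HEK293 lines (WT or A934T SLACK) plated 20,000 cells/well; loaded 1 h at room temperature with Thallo-AM dye, 1.25 mM probenecid, masking dye, 0.3% Pluronic F-127 in buffer with 2.7 mM RbCl, pH 7.3. Compound preincubated 120 s, then Tl2SO4 stimulus (2.5 mM); fluorescence read 120 s. Concentration–response 1.5 nM–30 μM in half-log steps, ≥3 replicate wells.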

HEK293 [2] = assay: Inhibition of wild-type human SLACK expressed in HEK293 cells assessed as efficacy at 30 uM by thallium flux assay relative to control; summary of the method: as §2
HEK293 [3] = assay: as §1; summary of the method: as §2
HEK293 [4] = assay: Activation of wild-type human SLACK expressed in HEK293 cells assessed as efficacy at 30 uM by thallium flux assay relative to control
CHO = assay: Inhibition of wild-type human SLACK expressed in CHO cells assessed as efficacy at 30 uM by whole cell voltage clamp electrophysiology assay; conditions: Cricetulus griseus
[5] = Inhibition of wild-type human SLACK expressed in CHO cells by whole cell voltage clamp electrophysiology assay; conditions: Cricetulus griseus
Summary of the method: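 Automated whole-cell patch clamp at room temperature. External (mM): NaCl 105, KCl 4, MgCl2 1, CaCl2 5, HEPES 10, NMDG-Cl 40, pH 7.4. Internal: NaCl 70, KF 70, KCl 10, EGTA 5, HEPES 5, pH 7.2. Concentrations 0.125–30 μM in half-log steps, ≥3 cells per series.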

CCOc1ccccc1S(=O)(=O)N1CC[C@@H](c2nc(-c3ccc(F)cc3)no2)C1
IC50 [1]: > 10 µM
Efficacy (HEK293 [2]): 31%

CCOc1ccccc1S(=O)(=O)N1CC(c2cc(-c3ccc(F)cc3)no2)C1
inhibition (HEK293 [3]): inactive
Efficacy (HEK293 [2]): inactive

CCOc1ccccc1OC(=O)N1CC(c2nc(-c3ccsc3)no2)C1
Efficacy (HEK293 [4]; filed as activator): 50%

CCOc1ccccc1S(=O)(=O)N1CC(c2nc(-c3ccc(C(F)(F)F)cc3)no2)C1
IC50 [1]: 3.8 µM
Efficacy (HEK293 [2]): 95%

CCOc1ccccc1CC(=O)N1CC(c2nc(-c3ccsc3)no2)C1
Efficacy (HEK293 [4]): 37%

CCOc1ccccc1S(=O)(=O)N1CC(c2nc(-c3ccccc3C)no2)C1
Efficacy (HEK293 [4]): < 10%

CCOc1ccccc1S(=O)(=O)N1CC(c2cn(-c3ccc(F)cc3)nn2)C1
Efficacy (HEK293 [4]; filed as activator): 41%

O=S(=O)(c1ccccc1N1CCCC1)N1CC(c2nc(-c3ccc(F)cc3)no2)C1
Efficacy (HEK293 [2]): 92%

CCOc1ccccc1S(=O)(=O)N1CC(c2nnc(-c3ccc(F)cc3)o2)C1
Efficacy (HEK293 [4]): < 10%

O=S(=O)(c1cccc(C(F)(F)F)c1)N1CC(c2nc(-c3ccsc3)no2)C1
Efficacy (HEK293 [4]; filed as activator): 61%

CCOc1ccccc1S(=O)(=O)N1CC(c2nc(-c3cccs3)no2)C1
IC50 [1]: 6.9 µM
Efficacy (HEK293 [2]): 99%

O=S(=O)(c1cccn2cnnc12)N1CC(c2nc(-c3ccc(F)cc3)no2)C1
Efficacy (HEK293 [4]): 14%

CCOc1ccccc1S(=O)(=O)N1CC(c2nc(-c3ccc(F)cc3)c[nH]2)C1
Efficacy (HEK293 [4]): 34%

CCOc1ccccc1S(=O)(=O)N1CC(c2nc(-c3nccs3)no2)C1
inhibition (HEK293 [3]): inactive
Efficacy (HEK293 [2]): inactive

CCNc1ccccc1S(=O)(=O)N1CC(c2nc(-c3ccsc3)no2)C1
inhibition (HEK293 [3]): inactive
Efficacy (HEK293 [2]): inactive

CCOc1ccccc1S(=O)(=O)N1CC(c2cc(-c3ccc(F)cc3)on2)C1
inhibition (HEK293 [3]): inactive
Efficacy (HEK293 [2]): inactive

Cc1nc2c(S(=O)(=O)N3CC(c4nc(-c5ccc(F)cc5)no4)C3)cccn2n1
Efficacy (HEK293 [4]): 16%

CCOc1ccccc1S(=O)(=O)N1CC(c2nc(-c3ccccc3F)no2)C1
Efficacy (HEK293 [2]): 88%

CCOc1ccccc1C(C)N1CC(c2nc(-c3ccsc3)no2)C1 (stereo unspecified)
Efficacy (HEK293 [4]): < 10%

CCOc1ccccc1S(=O)(=O)N1CC(c2nc(-c3cccc(F)c3)no2)C1
inhibition (HEK293 [3]): inactive
Efficacy (HEK293 [2]): inactive

CCOc1ccccc1S(=O)(=O)N1CC(c2nc(-c3cnsc3)no2)C1
IC50 [1]: 6.6 µM
Efficacy (HEK293 [2]): 106%

O=S(=O)(c1cccc(F)c1)N1CC(c2nc(-c3ccsc3)no2)C1
Efficacy (HEK293 [4]): 24%

Cc1cccc(S(=O)(=O)N2CC(c3nc(-c4ccsc4)no3)C2)c1
Efficacy (HEK293 [4]): < 10%

O=S(=O)(c1ccccc1OCC1CC1)N1CC(c2nc(-c3ccc(F)cc3)no2)C1
Efficacy (HEK293 [2]): 95%

CCCc1ccccc1S(=O)(=O)N1CC(c2nc(-c3ccsc3)no2)C1
Efficacy (HEK293 [2]): 79%

CCOc1ccccc1S(=O)(=O)N1CC(c2nc(-c3ccc(Cl)cc3)no2)C1
Efficacy (HEK293 [2]): 94%

O=S(=O)(c1ccccc1N1CCCCC1)N1CC(c2nc(-c3ccc(F)cc3)no2)C1
Efficacy (HEK293 [2]): 28%

Cc1ccc(S(=O)(=O)N2CC(c3nc(-c4ccsc4)no3)C2)cc1
inhibition (HEK293 [3]): inactive
Efficacy (HEK293 [2]): inactive

CCOc1ccccc1S(=O)(=O)N1CC(c2nc(-c3ccccc3)no2)C1
Efficacy (HEK293 [2]): 51%

CCCCOc1ccccc1S(=O)(=O)N1CC(c2nc(-c3ccsc3)no2)C1
inhibition (HEK293 [3]): inactive
Efficacy (HEK293 [2]): inactive

CCOc1ccccc1S(=O)(=O)C1CN(c2nc(-c3ccc(F)cc3)no2)C1
Efficacy (HEK293 [2]): 24%

CCOc1ccccc1S(=O)(=O)N1CC(c2nc(-c3ccc(F)cn3)no2)C1
inhibition (HEK293 [3]): inactive
Efficacy (HEK293 [2]): inactive

CCOc1ccccc1S(=O)(=O)N1CC(c2nc(-c3ccc(F)cc3)cn2C)C1
Efficacy (HEK293 [2]): 47%

Cc1nnc2c(S(=O)(=O)N3CC(c4nc(-c5ccc(F)cc5)no4)C3)cccn12
inhibition (HEK293 [3]): inactive
Efficacy (HEK293 [2]): inactive

CCOc1ccccc1S(=O)(=O)N1CC(c2nc(-c3cccc(C)c3)no2)C1
Efficacy (HEK293 [2]): < 10%

CCOc1ccccc1S(=O)(=O)N1CC(c2cc(-c3ccc(F)cc3)n[nH]2)C1
Efficacy (HEK293 [4]): 24%

O=S(=O)(c1ccc(Cl)cc1)N1CC(c2nc(-c3ccsc3)no2)C1
inhibition (HEK293 [3]): inactive
Efficacy (HEK293 [2]): inactive

CCOc1ccccc1S(=O)(=O)c1ccc(-c2nc(-c3ccc(F)cc3)no2)cc1
inhibition (HEK293 [3]): inactive
Efficacy (HEK293 [2]): inactive

CCOc1ccccc1CN1CC(c2nc(-c3ccsc3)no2)C1
Efficacy (HEK293 [4]): 31%

CCOc1ccccc1S(=O)(=O)N1CC(c2nc(-c3ccccc3C(F)(F)F)no2)C1
Efficacy (HEK293 [4]; filed as activator): 66%

CCOc1ccccc1S(=O)(=O)N1CC(c2nnc(-c3ccc(F)cc3)[nH]2)C1
Efficacy (HEK293 [4]): 31%

O=S(=O)(c1cccn2ccnc12)N1CC(c2nc(-c3ccc(F)cc3)no2)C1
Efficacy (HEK293 [4]; filed as activator): 48%

CCOc1ccccc1S(=O)(=O)N1CC(c2nc(-c3ccncc3)no2)C1
inhibition (HEK293 [3]): inactive
Efficacy (HEK293 [2]): inactive

CCOc1ccccc1S(=O)(=O)N1CC(c2nc(-c3cccc(Cl)c3)no2)C1
inhibition (HEK293 [3]): inactive
Efficacy (HEK293 [2]): inactive

CCOc1ccccc1S(=O)(=O)N1CC(c2nc(-c3cccnc3)no2)C1
inhibition (HEK293 [3]): inactive
Efficacy (HEK293 [2]): inactive

CCOc1ccccc1S(=O)(=O)N1CC(c2nc(-c3ccccn3)no2)C1
inhibition (HEK293 [3]): inactive
Efficacy (HEK293 [2]): inactive

CCOc1ccccc1S(=O)(=O)N1CC(c2nc(-c3ccccc3OC)no2)C1
Efficacy (HEK293 [4]): 18%

CCOc1ccccc1C(=O)N1CC(c2nc(-c3ccsc3)no2)C1
Efficacy (HEK293 [4]): 18%

COc1ccc(Cl)cc1NC(=O)CN1CCN(S(=O)(=O)N2CCC(C)CC2)CC1
Efficacy (CHO): 95%
IC50 [5]: 2.28 µM

CCOc1ccccc1S(=O)(=O)N1CC(c2nc(-c3cccc(OC)c3)no2)C1
Efficacy (HEK293 [4]): < 10%

O=S(=O)(c1cccc2ccoc12)N1CC(c2nc(-c3ccc(F)cc3)no2)C1
Efficacy (HEK293 [4]): 37%

CCOc1ccccc1S(=O)(=O)N1CC(c2nc(-c3ccc(F)cc3F)no2)C1
IC50 [1]: 6.5 µM
Efficacy (HEK293 [2]): 93%

CCOc1ccccc1S(=O)(=O)[C@H]1C[C@@H](c2nc(-c3ccc(F)cc3)no2)C1
inhibition (HEK293 [3]): inactive
Efficacy (HEK293 [2]): inactive

CCOc1ncccc1S(=O)(=O)N1CC(c2nc(-c3ccc(F)cc3)no2)C1
Efficacy (HEK293 [2]): 46%

COc1cccc(S(=O)(=O)N2CC(c3nc(-c4ccsc4)no3)C2)c1
inhibition (HEK293 [3]): inactive
Efficacy (HEK293 [2]): inactive

O=S(=O)(c1ccccc1Cl)N1CC(c2nc(-c3ccsc3)no2)C1
Efficacy (HEK293 [4]; filed as activator): 47%

O=S(=O)(c1ccccc1F)N1CC(c2nc(-c3ccsc3)no2)C1
Efficacy (HEK293 [4]): 30%

CCCOc1ccccc1S(=O)(=O)N1CC(c2nc(-c3ccsc3)no2)C1
IC50 [1]: 2.6 µM
Efficacy (HEK293 [2]): 87%

CCOc1ccccc1S(=O)(=O)N1CC(c2nc(-c3cccc(C(F)(F)F)c3)no2)C1
Efficacy (HEK293 [2]): 48%

CCOc1ccccc1S(=O)(=O)N1CC(c2nc(-c3ccccc3Cl)no2)C1
Efficacy (HEK293 [2]): 81%

CCOc1ccccc1S(=O)(=O)N1CC(c2noc(-c3ccc(F)cc3)n2)C1
Efficacy (HEK293 [2]): 45%

CCOc1ccccc1NC(=O)N1CC(c2nc(-c3ccsc3)no2)C1
Efficacy (HEK293 [4]): < 10%

CCOc1ccccc1S(=O)(=O)N1CC(C)(c2nc(-c3ccc(F)cc3)no2)C1
Efficacy (HEK293 [4]): 14%

CCOc1ccccc1S(=O)(=O)N1CC(c2ncc(-c3ccc(F)cc3)o2)C1
Efficacy (HEK293 [4]): 37%

CCOc1ccccc1S(=O)(=O)N1CC[C@H](c2nc(-c3ccc(F)cc3)no2)C1
IC50 [1]: > 10 µM
Efficacy (HEK293 [2]): 63%

O=S(=O)(c1ccccc1OCC1CCC1)N1CC(c2nc(-c3ccc(F)cc3)no2)C1
Efficacy (HEK293 [2]): 88%

O=S(=O)(c1ccccc1OC1CCCC1)N1CC(c2nc(-c3ccc(F)cc3)no2)C1
Efficacy (HEK293 [2]): 93%

CCOc1ccccc1S(=O)(=O)N1CC(c2nc(-c3ccc(C)cc3)no2)C1
inhibition (HEK293 [3]): inactive
Efficacy (HEK293 [2]): inactive

O=S(=O)(c1cccc(Cl)c1)N1CC(c2nc(-c3ccsc3)no2)C1
inhibition (HEK293 [3]): inactive
Efficacy (HEK293 [2]): inactive

Cc1cn2cccc(S(=O)(=O)N3CC(c4nc(-c5ccc(F)cc5)no4)C3)c2n1
Efficacy (HEK293 [4]): 19%

CCOc1ccccc1S(=O)(=O)N1CC(F)(c2nc(-c3ccc(F)cc3)no2)C1
Efficacy (HEK293 [2]): 98%

O=S(=O)(c1ccccc1C(F)(F)F)N1CC(c2nc(-c3ccsc3)no2)C1
Efficacy (HEK293 [4]): 36%

CCOc1ccccc1S(=O)(=O)[C@H]1C[C@H](c2nc(-c3ccc(F)cc3)no2)C1
Efficacy (HEK293 [2]): 52%

O=S(=O)(c1ccccc1OC1COC1)N1CC(c2nc(-c3ccc(F)cc3)no2)C1
Efficacy (HEK293 [4]; filed as activator): 43%

CCOc1ccccc1S(=O)(=O)N1CC(c2nc(-c3ccco3)no2)C1
Efficacy (HEK293 [2]): 44%

O=S(=O)(c1cccn2ncnc12)N1CC(c2nc(-c3ccc(F)cc3)no2)C1
Efficacy (HEK293 [4]): 16%

CCOc1ccccc1S(=O)(=O)N1CC(c2nc(-c3ncccn3)no2)C1
inhibition (HEK293 [3]): inactive
Efficacy (HEK293 [2]): inactive

O=S(=O)(c1ccc(F)cc1)N1CC(c2nc(-c3ccsc3)no2)C1
inhibition (HEK293 [3]): inactive
Efficacy (HEK293 [2]): inactive

CCOc1ccccc1S(=O)(=O)N1CC(c2nc(-c3ccc(Cl)cc3F)no2)C1
IC50 [1]: 7.2 µM
Efficacy (HEK293 [2]): 99%

O=S(=O)(c1ccc(C(F)(F)F)cc1)N1CC(c2nc(-c3ccsc3)no2)C1
inhibition (HEK293 [3]): inactive
Efficacy (HEK293 [2]): inactive
